From PubChem
A selection: hits, their analogues and other compounds. The true share with any hit is near 3.8%.
Yeast life ext = extends the lifespan of yeast. actives 0.68% (n = 130,000). AID 775. inhibition of the nicotinamide effect, % at 10 µM. S. cerevisiae growth with nicotinamide, OD615; deaD strain in restrictive glucose medium;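 active means inhibition above a set limit, placed 3 SD over the median of all compounds, cut at about 26% in these data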;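 further: 0% = nicotinamide-treated wells and 100% = cells grown without nicotinamide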
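Material: Modified budding yeast, DeaD strain | Medium: Restrictive glucose medium | Probe or stimulus: 1.5 mM nicotinamide | Dosing: Single dose 10 µM compound, 0.25% DMSO | Times: 48 h at 30 °C | Technique: OD615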
SDO1 yeast rescue = restores growth of sdo1-depleted yeast. S. cerevisiae sdo1-depleted JHY4D growth rescue, OD600 30 h; active compounds read high; pdr5 snq2 efflux-pump mutant strain. z-score at 10 µM. actives 0.21% (n = 140,000);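 active means z-score above 3 at both the 24 hr and the 30 hr optical density reads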;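 further: z-score against mean and SD of all compound wells on the same plate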
Measles CPE = protection of cells from measles virus | Measles virus-infected cells, CPE protection, absorbance | protection (pct of control), % at 4 µM | actives 1.5% (n = 140,000) | AID 841; in the data active means protection mostly above about 24%, no sharp cut-off; inactive means mostly below about 26%
Yeast growth inh = chemicals that inhibit yeast BB579 growth in restrictive medium (lifespan-shortening candidates); inhibition, % at 10 µM; AID 804; actives 0.51% (n = 140,000); S. cerevisiae BB579 growth, OD615, 48 h;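 active means inhibition above a set limit, 3 SD over the mean compound inhibition, cut at about 44% in these data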
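Detection: OD615 turbidity measurement; Material: Saccharomyces cerevisiae DeaD strain BB579, replicative lifespan model yeast; Timing: 48 h exposure, 30 °C; Doses: single 10 µM dose; Medium: CSMM-D restrictive synthetic medium containing dextrose (glucose); Controls: amphotericin B at 10 µg/mL as positive control.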
RAM inhibit = inhibitors of the yeast RAM network. S. cerevisiae dse1pr::URA3 reporter, 5-FOA growth OD615, 2 d; analog-sensitive cbk1-as2 kinase mutant strain. inhibition, % at 50 µM. actives 1.8% (n = 190,000);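 active means inhibition above a set limit, 3 SD over mean compound inhibition, cut at about 8.4% in these data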;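 further: 0% = DMSO-only wells with no growth and 100% = 10 µM 1-NA-PP1 full growth; inhibition rescues growth on 5-FOA so higher OD means more RAM inhibition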
The depositor's hits bear a star; . = no result given.

SMILES	Yeast life ext	SDO1 yeast rescue	Measles CPE	Yeast growth inh	RAM inhibit
COc1ccc(C(=O)Nc2nc3c(s2)CCCC3)cc1S(=O)(=O)N1CCCc2ccccc21	-0.7	-0.77	35.6*	-36.4	4.6
O=C(COC(=O)c1cc([N+](=O)[O-])ccc1NCCO)NCc1cccs1	.	.	.	.	11.0*
O=c1[nH]c(NC2CCCCC2)c([N+](=O)[O-])c(=O)[nH]1	0.9	1.08	28.3*	-7.6	2.0
Cn1c(C(=O)NCc2cccs2)cc2oc3ccccc3c21	-27.0	-0.64	47.6*	-13.2	5.4
CCN1CCN(C(=O)C2c3cc(OC)c(OC)cc3C(=O)N(C)C2c2ccc(SC)cc2)CC1 (centres undefined)	-4.9	-0.94	5.2	-18.2	0.0
CCOC(=O)C1=C(C)OC(N)=C(C#N)C1c1cc2c(cc1[N+](=O)[O-])OCO2 (centres undefined)	.	.	.	.	0.8
O=C(Cc1ccc([N+](=O)[O-])cc1)Nc1cccc(C(F)(F)F)c1	-8.2	-0.29	72.7*	-6.9	0.1
CS/C(=C/[N+](=O)[O-])Nc1cccc2c1C(C)CC2(C)C (centres undefined)	.	.	.	.	0.7
COC(=O)[C@@H]1C2CCC(C(=O)Nc3ccccc3)(CC2)[C@@H]1C(=O)OC	-11.8	0.28	47.8*	-21.4	3.5
Cc1ccc(C2CC(c3ccc(Cl)cc3)=NNC2=O)cc1 (centres undefined)	-0.6	0.07	49.0*	-52.6	-1.6
CCN(Cc1ccncc1)C(=O)C1CCN(S(=O)(=O)c2cccs2)CC1	-4.9	1	16.8	-29.4	1.5
CC(C)OC(=O)c1c(F)c(F)c(N2CCOCC2)c(F)c1F	44.3*	-0.09	4.1	-6.2	1.0
CCOC(=O)c1cc2c(ccn2C)n1Cc1ccc(Cl)cc1	.	.	.	.	1.4
Cc1nc2ccc(C(C(F)(F)F)(C(F)(F)F)C(F)(F)F)cc2[nH]1	-0.5	-1.43	5.3	3.9	1.0
Clc1cccc(Cl)c1Cn1cnc2c(N3CCCCCC3)ncnc21	0.8	-1.11	33.0*	-78.4	-0.8
c1ccc(CSc2ccc(-c3cccs3)nn2)cc1	-4.1	0.26	27.7*	-21.9	2.5
COc1cccc(NC(=O)CSc2ncnc3c2cnn3Cc2ccccc2)c1	-0.2	-0.3	1.5	-69.6	8.4*
COc1ccccc1N(CC(=O)Nc1ccc(S(=O)(=O)N2CCCCC2)cc1)S(C)(=O)=O	.	0.89	64.9*	-19.6	1.5
COc1ccc(CNC(=O)c2c(C)oc3c2C(=O)c2ccccc2C3=O)cc1	5.5	-1.71	9.8	10.9	2.6
CCN(CC)c1ccc(C(=O)OCC(=O)Nc2ccc3[nH]c(=O)[nH]c3c2)cc1	.	.	.	.	2.1
CN1CCN(C(=O)c2ccc3c(=O)n(-c4ccc(F)cc4)c(=S)[nH]c3c2)CC1	.	.	.	.	0.8
COc1ccccc1-c1cc(C(F)(F)F)nc(NCc2cccs2)n1	-1.3	-0.42	21.9	-43.0	10.0*
CCS(=O)(=O)NCCc1cc2ccc(C)cc2[nH]c1=O	1.5	0.01	8.9	-23.2	1.6
CCOC(=O)Cc1nn2c(=O)cc(C)nc2s1	-7.3	1.36	45.8*	-19.4	0.2
Cc1ccc(C(c2nnnn2C(C)(C)C)N(Cc2ccco2)Cc2cccs2)cc1 (centres undefined)	-0.8	-0.81	6.5	-16.5	6.7
SMILES	Yeast life ext	SDO1 yeast rescue	Measles CPE	Yeast growth inh	RAM inhibit
CN(C)NC(=O)C12CCC(C)(C(=O)O1)C2(C)C (centres undefined)	.	.	.	.	3.1
Cn1nc(C(=O)Nc2c(-c3ccccc3)nc3sccn23)c2ccccc2c1=O	2.3	0.25	2.5	-22.3	9.2*
O=C(NCc1cccnc1)Nc1ccccc1	.	.	.	.	0.0
CC(=O)NCCn1c(SCc2cc(=O)n3cc(Cl)ccc3n2)nc2ccccc2c1=O	-8.8	-0.01	2.3	-27.6	10.9*
Cc1ccc(C(=O)CSc2ncn[nH]2)cc1	-15.3	-0.78	15.1	-17.4	1.8
Cc1ccc(C2=NNC3(CCOC(C)(C)C3)S2)cc1 (centres undefined)	.	.	.	.	-0.4
O=c1[nH]c(=O)n(CCO)c2nnn(Cc3ccccc3)c12	-3.0	2.02	29.9*	-15.1	-0.5
Cc1ccc(S(=O)(=O)N(CC(=O)Nc2ccccc2C(=O)O)c2ccc(Cl)cc2)cc1	.	.	.	.	8.5*
COC(=O)c1ccc(CSc2nc3ccccc3c(=O)n2Cc2ccco2)o1	-4.8	-0.48	26.4	-18.2	9.7*
CCCCN(C(=N)N1CCCCC1)c1nc(C)c([N+](=O)[O-])c(=O)[nH]1	3.9	0.65	15.7	-26.1	-0.4
O=C(Cc1ccc(Cl)cc1Cl)Nc1cccc(S(=O)(=O)Nc2ccccc2F)c1	14.7	-1.63	14.1	1.7	8.8*
CCOc1ccc(NC(=O)CN(c2ccc(OC)cc2)S(C)(=O)=O)cc1	-10.0	-0.24	11.9	-21.4	5.4
CCN(CC)S(=O)(=O)c1ccc(-n2cnnn2)c(C)c1	-7.0	2.02	48.4*	-26.0	-0.5
CCN=C1Sc2nc3ccc(OCC)cc3cc2CN1CCOC	-11.3	-0.55	8.5	-27.9	1.4
NNC(=O)c1cccc(COc2cccc(Br)c2)c1	-19.8	-0.66	1.2	-8.3	-0.4
O=c1cc(N2CCOCC2)cnn1-c1ccccc1	2.2	0.55	8.2	-40.0	1.7
CN(CC(=O)Nn1cnnc1)S(=O)(=O)c1ccccc1	3.6	0.57	4.6	-27.4	0.3
COc1ccc(NC(=O)c2ccco2)cc1NC(=O)c1cccnc1	-5.9	0.82	0.2	-8.9	1.0
CC(=O)Oc1ccc(C(=O)Nc2ccccc2C(=O)NCC(C)C)cc1	-5.5	0.63	54.0*	-18.2	3.4
O=C(CN1CCN(C(=O)c2ccco2)CC1)Nc1cc(Cl)ccc1Cl	-18.8	-0.39	69.1*	-17.4	0.9
Cc1cc(C)cc(NC(=O)N2CCN(C/C=C/c3ccccc3)CC2)c1	.	.	.	.	-0.5
COC(=O)C1=C(C)N(CCc2ccccc2)C(=O)/C1=C\c1ccco1	15.6	-0.81	15.9	-41.7	11.2*
COC(=O)c1ccc(CSc2nc3ccccc3c(=O)n2CC(C)C)o1	-13.1	-0.12	23.0	-41.7	9.1*
COC(=O)/C(=C/c1cn(C)c2ccccc12)[N+](=O)[O-]	74.1*	-0.94	9.9	-61.1	-1.4
Cc1nn(CC#N)c(=O)n1-c1ccccc1	-8.4	0.01	20.1	-38.4	3.8
SMILES	Yeast life ext	SDO1 yeast rescue	Measles CPE	Yeast growth inh	RAM inhibit
O=C(/C=C/c1ccccc1)c1ccc2c(c1)OCCCCO2	-2.8	-1.45	14.7	-3.6	1.3
COC(=O)c1nc(NC(=O)c2ccc(Br)cc2)n[nH]1	-4.0	1.14	3.6	-19.7	-0.8
Cc1ccc(C(=O)Nc2ccc(Cl)cc2C)c(Cl)c1	.	.	.	.	2.5
CCC(C)(C)C(=O)Nc1ncc(S(=O)(=O)c2ccc([N+](=O)[O-])cc2)s1	-5.4	-0.53	52.5*	-28.8	0.8
Cc1ccc(Cl)c(OC(=O)c2nn(C(C)C)c(=O)c3ccccc23)c1	15.8	0.23	6.4	-22.8	10.2*
Cc1nn(-c2ccc(F)cc2)c(Cl)c1/C=C1\C(=O)Nc2ccccc21	-0.7	-1.96	3.5	-30.6	8.6*
Cc1cccc(OCCn2cc(/C=N/NC(=O)c3ccncc3)c3ccccc32)c1	-8.2	-1.12	1.4	54.1*	-0.4
